Consider 95 molecules from ChEMBL document CHEMBL4513216, “Probing the Open Global Health Chemical Diversity Library for Multistage-Active Starting Points for Next-Generation Antimalarials” (ACS Infect Dis, 2020).

The nature of this series: Toxicity liver stage against HepG2, at 10uM. Particulars: human, HepG2-A16-CD81EGFP cells; read-out: INHIBITION
On the set-up: test concentration 10 uM, cell line HepG2-A16-CD81EGFP. The class given is cell-based. The gist of the method: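 Uninfected HepG2-A16-CD81EGFP cells, 3 × 10^3 per well, 1536-well, plated on prespotted compound at 10 μM final, parasite-free screening media added to match infected plates; puromycin 10 μM positive, DMSO 0.5% negative; run in parallel with 48 h PbLuc assay at 37 °C, 5% CO2; viability by CellTiter-Glo luminescence, normalized to controls.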
As to `CCOC(=O)c1nc(CC(=O)Nc2ccccc2)no1`, the cytotoxicity at 10 µM amounted to 6.96%.

Consider `COCCn1cc(C(=O)Nc2nc3c(s2)CCC3)c2ccccc21`, for which the cytotoxicity at 10 µM worked out at 77.9%.

Consider `CC(C)c1sc(Br)nc1C(=O)NCc1ccncc1`, for which the cytotoxicity at 10 µM was determined as 1.18%.

Regarding `COCCCN1CC2(CCCCN2C(=O)C2CCCCC2)CC1=O` (stereo not given), the cytotoxicity at 10 µM came to 12.2%.

With `c1cnc(N2CC[C@@H]3[C@@H]2CCN3Cc2cccs2)nc1`, the cytotoxicity at 10 µM amounted to 3.91%.

`CNC(=O)N1CCC2(CC1)C(=O)N(C)c1c(F)cccc12`: the cytotoxicity at 10 µM was -5.86%.

With `CCN1C(=O)CC[C@@H]2[C@H]1CCN2C(=O)Cc1cccc(OC)c1`, the cytotoxicity at 10 µM came to 0.657%.

Consider `COCC(=O)N1CCC(c2nc3ccc(N4CCOCC4)cn3n2)CC1`, for which the cytotoxicity at 10 µM is 12%.

For `CS(=O)(=O)N1C[C@@H]2COC[C@H](C(=O)Nc3cnccn3)[C@@H]2C1`, the cytotoxicity at 10 µM came out at 14.6%.

In the case of `Cc1cccc(C)c1Nc1noc2c1CN(C(=O)c1ccnn1C)CC2`, the cytotoxicity at 10 µM was found to be 7.3%.

For the molecule `Cc1ccnc(C2(C)CCCN2S(=O)(=O)c2ccccc2)n1` (stereo not given), the cytotoxicity at 10 µM came to 0.435%.

Consider `CN1CCCC(c2cccc(-c3cccc(C(F)(F)F)c3)n2)C1` (stereo not given), for which the cytotoxicity at 10 µM is -6.47%.

For `Nc1cc(CCC2CN(Cc3cccc(C(=O)O)c3)CCO2)ccn1` (stereo not given), the cytotoxicity at 10 µM was -1.17%.

For the molecule `Cc1ccc(F)c(S(=O)(=O)N2CCCC2c2ccncc2)c1` (stereo not given), the cytotoxicity at 10 µM worked out at 10.6%.

`CCN(CC1CC1)C(=O)NCc1nnc2n1CCC2`: the cytotoxicity at 10 µM was -13.2%.

For the molecule `Cc1ccc2c(c1)N(C(=O)c1c[nH]c(C)cc1=O)CC(C)O2` (stereo not given), the cytotoxicity at 10 µM came to 23.6%.

On to `CCC(=O)Nc1ccc(N2CCC(OC)CC2)c(C(F)(F)F)c1`, for which the cytotoxicity at 10 µM was 5.72%.

Turning to `Cc1cc(NC(=O)c2ccc(N3CCOCC3)cc2)[nH]n1`, the cytotoxicity at 10 µM was -28.5%.

`Cc1ccc(OCC(=O)Nc2cc(C(=O)O)cc(S(C)(=O)=O)c2)cc1C`: the cytotoxicity at 10 µM is -4.95%.

For `Cc1ccc(C(=O)NCCS(=O)(=O)Cc2ccccc2)c(=O)[nH]1`, the cytotoxicity at 10 µM was -5.96%.

Turning to `Cc1ccc(C)c(CS(=O)(=O)Cc2ccn(C)c(=O)c2)c1`, the cytotoxicity at 10 µM was 13.8%.

As to `Cc1ccc(CNCc2cc(Br)c3c(c2)OCO3)cc1`, the cytotoxicity at 10 µM was 5.35%.

As for `O=C(CN1CCCC(c2ncc[nH]2)C1)NCCCN1CCCCCC1=O` (stereo not given), the cytotoxicity at 10 µM amounted to 6.66%.

For the molecule `CCOCCN1CCN(c2ccc(C#N)cn2)CC1`, the cytotoxicity at 10 µM is -4.21%.

Consider `Cc1nc(NCc2nncn2C2CC2)c2c(CC(C)C)csc2n1`, for which the cytotoxicity at 10 µM is -5.57%.

`O=C(Nc1cccc(F)c1)NC1CCN(Cc2ccncc2)CC1`: the cytotoxicity at 10 µM was -9.01%.

For `Cc1nnc2n1CCN(CC(=O)NC(C)c1ccc3ccccc3c1)C2` (stereo not given), the cytotoxicity at 10 µM was -7.91%.

`CC(C)Cc1noc(CNc2cccc(-c3nnnn3C)c2)n1`: the cytotoxicity at 10 µM worked out at 4.6%.

With `O=C(NCC1CCN(CCc2ccccc2)C1)c1c(F)cccc1F` (stereo not given), the cytotoxicity at 10 µM was 16.6%.

With `COc1cc(NC(=O)NCCO)ccc1N1CCOC1=O`, the cytotoxicity at 10 µM was -0.803%.

Take `CNC(=O)CC1CCN(C(=O)NCc2cn3c(C)cccc3n2)CC1`: the cytotoxicity at 10 µM came to 3.88%.

Take `Cc1ccc(S(=O)(=O)N2CCC(N3CCCCC3)CC2)cc1C`: the cytotoxicity at 10 µM is 8.95%.

Take `Cn1cc(CNC(=O)NCCOc2ccc(F)c(F)c2)cn1`: the cytotoxicity at 10 µM was determined as 2.13%.

As for `CC(C)(C)NC(=O)NC(=O)COc1nc(C(C)(C)C)no1`, the cytotoxicity at 10 µM was -1.62%.

`CCc1nc(C)c(C(=O)N2CCCC(c3noc(C)n3)C2)s1` (stereo not given): the cytotoxicity at 10 µM came to 5.82%.

As to `O=C(NCCCNC(=O)c1cccc(O)c1)Nc1ccc(Cl)cc1`, the cytotoxicity at 10 µM is -3.79%.

For `Cc1noc(CCCC(=O)N2CCCCC2c2nccs2)n1` (stereo not given), the cytotoxicity at 10 µM was -87.5%.

In the case of `O=C(c1ccc2nncn2c1)N1CCSC2(CCCCC2)C1`, the cytotoxicity at 10 µM is -5.32%.

Consider `Cc1cc(CN(CCO)c2ccccc2)on1`, for which the cytotoxicity at 10 µM is -14.7%.

For the molecule `CCn1c(CN(C)Cc2csc(C)n2)nc2cc(F)ccc21`, the cytotoxicity at 10 µM was -47%.

On to `O=C(CCc1cscn1)N1CCC(C(=O)O)(c2ccccc2)CC1`, for which the cytotoxicity at 10 µM is -5.36%.

As to `CNC(=O)CN(C)C(=O)c1cc2ccccc2cc1OC`, the cytotoxicity at 10 µM was 17.1%.

`COCCN(Cc1cccc(O)c1)CC1CC1`: the cytotoxicity at 10 µM was 12.7%.

For `Cc1ccc(CNCc2nnc3n2CC(C(F)(F)F)CC3)cc1` (stereo not given), the cytotoxicity at 10 µM was 6.84%.

On to `CCOCC(=O)NC1(c2cccc(Br)c2)CC1`, for which the cytotoxicity at 10 µM was -11.3%.

As to `CO[C@H]1CCN(C(=O)Cc2ccc(F)cc2)[C@H]1Cc1ccncc1`, the cytotoxicity at 10 µM turned out to be 5.55%.

For the molecule `CC1=N[C@@]2(CC[C@@H]3CN(S(C)(=O)=O)C[C@@H]32)C(=O)N1CC(C)C`, the cytotoxicity at 10 µM is -71.3%.

For the molecule `O=C1CC(c2ccccc2)C2(CCN(C(=O)c3cnccn3)CC2)N1` (stereo not given), the cytotoxicity at 10 µM is -75.1%.

In the case of `COC[C@@H]1CC[C@H]2[C@H](CCN2S(=O)(=O)c2ccc(OC)cc2)O1`, the cytotoxicity at 10 µM worked out at 0.796%.

In the case of `Nc1ncc(-c2ccc(NC(=O)[C@@H]3CCCCN3)cc2)cn1`, the cytotoxicity at 10 µM was -4.44%.

Regarding `O=C(Cc1cn2ccsc2n1)N1CCOCC(O)(CN2CCCC2)C1` (stereo not given), the cytotoxicity at 10 µM is -3.36%.

On to `Fc1ccccc1CC1CCN(Cc2ccccn2)CC1`, for which the cytotoxicity at 10 µM is 2.25%.

On to `CN(CCN1CCCC1)c1nccc(N2CCN[C@H]3CS(=O)(=O)C[C@H]32)n1`, for which the cytotoxicity at 10 µM is -8.93%.

`Cc1ccc(-c2nnc(CN3CCCC(O)(CO)CC3)o2)n1C` (stereo not given): the cytotoxicity at 10 µM is -2.4%.

For the molecule `CCCOc1ccc(Cl)cc1CNc1ncnc2oc(C)nc12`, the cytotoxicity at 10 µM was found to be 9.98%.

On to `Cc1cccc(OC2CN(C(=O)c3cnn(C)c3)C2)c1`, for which the cytotoxicity at 10 µM was -2.92%.

In the case of `Cn1ccnc1CN1CCC(Cn2cc(-c3ccccc3)nn2)CC1`, the cytotoxicity at 10 µM was found to be 0.959%.

Turning to `CN1CCCCCC1C(=O)N1CCCN(c2ccccc2)CC1` (stereo not given), the cytotoxicity at 10 µM is -6.56%.

Turning to `C[C@@H]1CN(S(=O)(=O)c2ccc(F)cc2F)C[C@]1(C)O`, the cytotoxicity at 10 µM was -3.36%.

Turning to `CC(C)CC(C)NC1CCN(c2ccc(-c3cscn3)cc2)CC1` (stereo not given), the cytotoxicity at 10 µM is -50.6%.

`CCCOC(=O)NCCC1CN(c2cnn(C)c(=O)c2)CCO1` (stereo not given): the cytotoxicity at 10 µM worked out at 5.31%.

Turning to `O=C(CN1CCNC1=O)N1CCc2nnc(-c3ccccc3)n2CC1`, the cytotoxicity at 10 µM is -46.1%.

Consider `CN1CCN(C)C2(CCN(Cc3ccc(C4CCCO4)s3)CC2)C1` (stereo not given), for which the cytotoxicity at 10 µM is -11.7%.

Consider `Nc1ccnc(N2CCC(Cc3ccccc3Cl)(C(=O)O)CC2)n1`, for which the cytotoxicity at 10 µM was determined as 2.8%.

`Cc1cc(C)c2nc(C)cc(C(=O)NC(C)c3nnn[nH]3)c2c1` (stereo not given): the cytotoxicity at 10 µM was 7.24%.

For the molecule `O=C(c1ccco1)N1CCc2ncnc(NCc3ccccn3)c2CC1`, the cytotoxicity at 10 µM was 5.61%.

As for `COCCN(Cc1cnn(C)c1)c1nc2c(s1)c(C)nn2C`, the cytotoxicity at 10 µM is -42.4%.

Regarding `O=C1CC[C@@H](C(=O)N2CCC(Cn3cc(C4CCCCC4)nn3)CC2)N1`, the cytotoxicity at 10 µM worked out at 8.02%.

As for `Cc1cc(C(F)(F)F)nc(CCNC(C)Cn2nc(C)cc2C)n1` (stereo not given), the cytotoxicity at 10 µM came to 8.19%.

With `O=C(Nc1ccc2c(c1)OCO2)N1CCCC1c1ccco1` (stereo not given), the cytotoxicity at 10 µM was -2.11%.

With `Cc1cc(CN2CCc3nc(C)n(C)c(=O)c3CC2)[nH]n1`, the cytotoxicity at 10 µM is -7.92%.

For `CCCn1cnnc1CNCc1c[nH]nc1-c1ccc(F)cc1`, the cytotoxicity at 10 µM came out at 2.69%.

For `Cc1ccnc(CC(C)N(C)c2cc(CCN)nc(C)n2)c1` (stereo not given), the cytotoxicity at 10 µM was -48%.

Take `CN1CC2(CCCN(c3nc(N)nc4c3CCCC4)C2)OC1=O` (stereo not given): the cytotoxicity at 10 µM is -0.519%.

As to `Cc1nn(C)c(C)c1C1CCCN1C(=O)c1ccc(CN(C)C)cc1` (stereo not given), the cytotoxicity at 10 µM is -7.79%.

Consider `CCN1CCC(CNC(=O)NCc2cc(-c3ccc(C)cc3)no2)C1` (stereo not given), for which the cytotoxicity at 10 µM was -12.3%.

As for `O=C(NCCC(=O)N1CCCC1)c1nn(-c2ccccc2F)cc1O`, the cytotoxicity at 10 µM was -13.9%.

On to `O=C(O)c1cc(S(=O)(=O)Nc2ccc(Cl)cc2)cc2c1OCCO2`, for which the cytotoxicity at 10 µM came out at 2.33%.

With `Cc1ccc(CNC(=O)NCCCn2nc3ccccn3c2=O)s1`, the cytotoxicity at 10 µM is -2.09%.

With `CN(Cc1ccnc2ccccc12)C1CCS(=O)(=O)C1` (stereo not given), the cytotoxicity at 10 µM was 4.36%.

Take `O=C(NC1CC1)N1CCc2ccc(=O)n(Cc3cccnc3)c2CC1`: the cytotoxicity at 10 µM was determined as 0.995%.

As to `CN1Cc2c(C(=O)Nc3cccnc3)ncn2-c2ccccc2S1(=O)=O`, the cytotoxicity at 10 µM is -4%.

Consider `O=C(c1ncccn1)N1C[C@H]2CCC[C@@]2(COCc2cccnc2)C1`, for which the cytotoxicity at 10 µM stood at 1.83%.

For the molecule `Cc1cnc(N2CCO[C@@H]3CC(COCc4cccnc4)C[C@H]32)nc1` (stereo not given in full), the cytotoxicity at 10 µM worked out at 3.93%.

Consider `c1coc(CN2CCCn3c(nnc3Cn3cccc3)C2)c1`, for which the cytotoxicity at 10 µM is -0.314%.

`COCCC(=O)N1CCC2(CCN(Cc3cccc(F)c3)CC2)CC1`: the cytotoxicity at 10 µM is -75%.

`O=C(c1ccccn1)N1C[C@H]2CCC[C@@]2(COCC2CCOCC2)C1`: the cytotoxicity at 10 µM was -76.3%.

In the case of `COc1cccc(-c2noc(C3CCN(Cc4ccccc4C)C3)n2)c1` (stereo not given), the cytotoxicity at 10 µM was -6.88%.

On to `CO[C@@H]1CCN(Cc2ccoc2)[C@@H]2CN(Cc3ccco3)C[C@@H]21`, for which the cytotoxicity at 10 µM was found to be 8.1%.

Consider `CC(C)CN1CCN(C)C2(CCN(c3nccs3)CC2)C1=O`, for which the cytotoxicity at 10 µM was -5.4%.

With `Cc1ccc(CN2CCc3ncc(CNC(=O)C4CCC4)n3CC2)o1`, the cytotoxicity at 10 µM came out at 8.71%.

`Cn1ccnc1CN1CCC2(CC(=O)N(c3ccccn3)C2)C1` (stereo not given): the cytotoxicity at 10 µM is -74.6%.

As for `Cc1ccc(N2CCO[C@H]3CN(Cc4ccc(F)cc4)C[C@H]32)nn1`, the cytotoxicity at 10 µM is -88.6%.

As to `Cc1cccc(CN2CC3(CCN(Cc4ccoc4)CC3)OCC2=O)n1`, the cytotoxicity at 10 µM was -3.18%.

Take `Cc1[nH]nc(CCC(=O)N2C[C@@H]3CC[C@H]2CN(C(=O)N(C)C)C3)c1C`: the cytotoxicity at 10 µM was found to be 3.8%.
